Reference: BindingDB's records for doi:10.1039/c1md00059d (Centre National De La Recherche Scientifique, 2011)

Molecular target: T1, Vitamin D3 receptor A (Danio rerio, UniProt Q9PTN2)
T1 sequence (Q9PTN2 whole entry): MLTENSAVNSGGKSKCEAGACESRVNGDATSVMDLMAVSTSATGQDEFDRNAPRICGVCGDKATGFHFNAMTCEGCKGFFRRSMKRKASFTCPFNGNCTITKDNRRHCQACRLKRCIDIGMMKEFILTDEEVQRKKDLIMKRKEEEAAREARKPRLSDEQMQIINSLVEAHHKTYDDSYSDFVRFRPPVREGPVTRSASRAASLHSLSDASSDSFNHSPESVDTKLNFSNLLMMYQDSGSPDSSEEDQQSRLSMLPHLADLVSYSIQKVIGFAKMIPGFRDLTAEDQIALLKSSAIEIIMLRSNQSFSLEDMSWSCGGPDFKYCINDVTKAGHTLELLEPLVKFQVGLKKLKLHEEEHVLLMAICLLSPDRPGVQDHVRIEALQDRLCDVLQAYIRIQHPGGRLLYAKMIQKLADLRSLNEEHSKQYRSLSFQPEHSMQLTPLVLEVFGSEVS
Experiment: Agonist activity at zebrafish VDR LBD assessed as binding affinity to TAMRA-labeled SRC-1 peptide by fluorescence anisotropy assay
Summary of the method: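 Titrations were run in the presence of ligand, and peptide recruitment was monitored by fluorescence anisotropy to derive kd.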

Kd [nM]	SMILES
3300	C=C1/C(=C\C=C2/CCC[C@]3(C)[C@@H](C(CCCC(C)(C)O)CCCC(C)(C)O)CC[C@@H]23)C[C@H](O)C[C@H]1O
1800	[2H]C([2H])([2H])C(O)(CCC[C@@H](CC#CC(O)(C(F)(F)F)C(F)(F)F)[C@H]1CC[C@H]2/C(=C/C=C3C[C@H](O)C[C@@H](O)C3)CCC[C@]12C)C([2H])([2H])[2H]
1800	[2H]C([2H])([2H])C(O)(CCC[C@H](CC#CC(O)(C(F)(F)F)C(F)(F)F)[C@H]1CC[C@H]2/C(=C/C=C3C[C@H](O)C[C@@H](O)C3)CCC[C@]12C)C([2H])([2H])[2H]
